Results on eight compounds are retold here after ChEMBL document CHEMBL1140938, “Structural requirements for a lipoamino acid in modulating the anticonvulsant activities of systemically active galanin analogues” (J Med Chem, 2009).

Series [1] is described as follows: Lipophilicity, log D by HPLC method. The class given is physicochemical. In outline:
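HPLC retention times were measured on a linear gradient of 20% to 100% buffer B (0.1% TFA in 90% aqueous acetonitrile; A was 0.1% TFA in water) over 40 min. Five analogs were calibrated by shake flask: 400 µg peptide in 1 mL PBS shaken with an equal volume of water-saturated octanol for 24 h, aqueous phase quantified by HPLC. LogD was calculated from the linear correlation with retention time.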

The target in series [2] is T1, Galanin receptor type 1 (Homo sapiens, UniProt P47211).
T1 sequence (P47211 whole entry): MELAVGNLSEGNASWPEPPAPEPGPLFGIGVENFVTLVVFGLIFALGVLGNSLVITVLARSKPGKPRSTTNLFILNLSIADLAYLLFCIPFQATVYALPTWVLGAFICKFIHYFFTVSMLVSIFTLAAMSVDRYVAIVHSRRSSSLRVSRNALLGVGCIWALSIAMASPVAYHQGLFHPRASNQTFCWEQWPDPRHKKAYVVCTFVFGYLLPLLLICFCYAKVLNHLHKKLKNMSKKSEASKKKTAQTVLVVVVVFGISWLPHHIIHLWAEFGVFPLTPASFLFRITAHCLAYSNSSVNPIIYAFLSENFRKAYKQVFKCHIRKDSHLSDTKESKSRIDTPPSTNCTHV
Kind of series: Displacement of europium labeled galanin from human recombinant GalR1 receptor by time-resolved fluorescence binding assay. In outline: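 Competition binding on membranes from recombinant human GalR1 or GalR2 versus 2 nM europium-labeled galanin; 90 min incubation at room temperature, four washes (50 mM Tris-HCl pH 7.5, 5 mM MgCl2), enhancement solution 30 min at room temperature, time-resolved fluorescence read.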

Series [3] addresses T2, Galanin receptor type 2 (Homo sapiens, UniProt O43603).
T2 sequence (O43603 whole entry): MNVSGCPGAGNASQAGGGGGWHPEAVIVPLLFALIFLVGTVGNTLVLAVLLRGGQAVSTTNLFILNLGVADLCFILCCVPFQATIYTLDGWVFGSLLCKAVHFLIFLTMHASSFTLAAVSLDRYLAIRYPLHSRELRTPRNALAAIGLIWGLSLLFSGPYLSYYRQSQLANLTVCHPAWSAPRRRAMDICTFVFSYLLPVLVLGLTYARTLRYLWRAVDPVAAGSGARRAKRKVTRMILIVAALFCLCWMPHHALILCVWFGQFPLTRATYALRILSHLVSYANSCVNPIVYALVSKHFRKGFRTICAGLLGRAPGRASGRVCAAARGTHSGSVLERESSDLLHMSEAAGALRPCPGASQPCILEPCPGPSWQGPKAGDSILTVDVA
The series is described as follows: Displacement of europium labeled galanin from human recombinant GalR2 receptor by time-resolved fluorescence binding assay. The method in brief: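 Competition binding on membranes from recombinant human GalR1 or GalR2 versus 2 nM europium-labeled galanin; 90 min incubation at room temperature, four washes (50 mM Tris-HCl pH 7.5, 5 mM MgCl2), enhancement solution 30 min at room temperature, time-resolved fluorescence read. Ki from nonlinear sigmoidal variable-slope fit, one-site reversible model, tracer Kd held at 4.3 nM.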

By logD is commonly meant the decadic logarithm of the distribution of all forms, ionised or not, between an organic phase and buffer at a given pH. Read a high logD as a more lipophilic compound. `CCCCCCCC(=O)NCCCC[C@H](NC(=O)[C@H](CCCCN)NC(=O)[C@H](CCCCN)NC(=O)[C@@H]1CCCN1C(=O)CNC(=O)[C@H](CC(C)C)NC(=O)[C@H](CC(C)C)NC(=O)[C@H](Cc1ccc(O)cc1)NC(=O)CNC(=O)[C@H](C)NC(=O)[C@H](CO)NC(=O)[C@H](CC(N)=O)NC(=O)[C@H](CC(C)C)NC(=O)[C@@H](NC(=O)[C@H](Cc1c[nH]c2ccccc12)OC(=O)CNC)[C@@H](C)O)C(=O)N[C@@H](CCCCN)C(N)=O` returned a logD in series [1] of 0.78.

One may read the Ki as the dissociation constant of the complex between target and ligand, obtained from inhibition or displacement. Consider `CNCC(=O)N[C@@H](Cc1c[nH]c2ccccc12)C(=O)N[C@H](C(=O)N[C@@H](CC(C)C)C(=O)N[C@@H](CC(N)=O)C(=O)N[C@@H](CO)C(=O)N[C@@H](C)C(=O)NCC(=O)N[C@@H](Cc1ccc(O)cc1)C(=O)N[C@@H](CC(C)C)C(=O)N[C@@H](CC(C)C)C(=O)NCC(=O)N1CCC[C@H]1C(=O)N[C@@H](CCCCN)C(=O)N[C@@H](CCCCN)C(=O)N[C@@H](CCCCNC(=O)COCCOCCOCCOCCOC)C(=O)N[C@@H](CCCCN)C(N)=O)[C@@H](C)O`, for which the Ki in series [2] amounted to 0.5 nM; in series [3], 20.5 nM.

Regarding `CCCCCCCC(=O)NCCCC[C@H](NC(=O)[C@H](CCCCN)NC(=O)[C@H](CCCCN)NC(=O)[C@@H]1CCCN1C(=O)CNC(=O)[C@H](CC(C)C)NC(=O)[C@H](CC(C)C)NC(=O)[C@H](Cc1ccc(O)cc1)NC(=O)CNC(=O)[C@H](C)NC(=O)[C@H](CO)NC(=O)[C@H](CC(N)=O)NC(=O)[C@H](CC(C)C)NC(=O)[C@@H](NC(=O)[C@H](Cc1c[nH]c2ccccc12)NC(=O)CNC)[C@@H](C)O)C(=O)N[C@@H](CCCCN)C(N)=O`, the figures for the Ki in series [2] and in series [3] were 0.7 nM and 14.9 nM, respectively.

Take `CCCCCCCCCCCC(=O)NCCCC[C@H](NC(=O)[C@H](CCCCN)NC(=O)[C@H](CCCCN)NC(=O)[C@@H]1CCCN1C(=O)CNC(=O)[C@H](CC(C)C)NC(=O)[C@H](CC(C)C)NC(=O)[C@H](Cc1ccc(O)cc1)NC(=O)CNC(=O)[C@H](C)NC(=O)[C@H](CO)NC(=O)[C@H](CC(N)=O)NC(=O)[C@H](CC(C)C)NC(=O)[C@@H](NC(=O)[C@H](Cc1c[nH]c2ccccc12)NC(=O)CNC)[C@@H](C)O)C(=O)N[C@@H](CCCCN)C(N)=O`: the Ki in series [2] stood at 1.4 nM; in series [3], 16.1 nM.

For the compound `CCCCCCCCCCCCCCCCCC(=O)NCCCC[C@H](NC(=O)[C@H](CCCCN)NC(=O)[C@H](CCCCN)NC(=O)[C@@H]1CCCN1C(=O)CNC(=O)[C@H](CC(C)C)NC(=O)[C@H](CC(C)C)NC(=O)[C@H](Cc1ccc(O)cc1)NC(=O)CNC(=O)[C@H](C)NC(=O)[C@H](CO)NC(=O)[C@H](CC(N)=O)NC(=O)[C@H](CC(C)C)NC(=O)[C@@H](NC(=O)[C@H](Cc1c[nH]c2ccccc12)NC(=O)CNC)[C@@H](C)O)C(=O)N[C@@H](CCCCN)C(N)=O`, the figures for the Ki in series [2] and in series [3] were 4 nM and 15 nM, respectively.

As to `CCCCCCCCCC(=O)NCCCC[C@H](NC(=O)[C@H](CCCCN)NC(=O)[C@H](CCCCN)NC(=O)[C@@H]1CCCN1C(=O)CNC(=O)[C@H](CC(C)C)NC(=O)[C@H](CC(C)C)NC(=O)[C@H](Cc1ccc(O)cc1)NC(=O)CNC(=O)[C@H](C)NC(=O)[C@H](CO)NC(=O)[C@H](CC(N)=O)NC(=O)[C@H](CC(C)C)NC(=O)[C@@H](NC(=O)[C@H](Cc1c[nH]c2ccccc12)NC(=O)CNC)[C@@H](C)O)C(=O)N[C@@H](CCCCN)C(N)=O`, the inhibition constant Ki in series [2] is 1.3 nM; in series [3], 14.4 nM.

On to `CCCCCCCCCCCCCC(=O)NCCCC[C@H](NC(=O)[C@H](CCCCN)NC(=O)[C@H](CCCCN)NC(=O)[C@@H]1CCCN1C(=O)CNC(=O)[C@H](CC(C)C)NC(=O)[C@H](CC(C)C)NC(=O)[C@H](Cc1ccc(O)cc1)NC(=O)CNC(=O)[C@H](C)NC(=O)[C@H](CO)NC(=O)[C@H](CC(N)=O)NC(=O)[C@H](CC(C)C)NC(=O)[C@@H](NC(=O)[C@H](Cc1c[nH]c2ccccc12)NC(=O)CNC)[C@@H](C)O)C(=O)N[C@@H](CCCCN)C(N)=O`, for which the Ki in series [2] was determined as 2.6 nM; in series [3] it was 18.2 nM.

Regarding `CCCCCCCCCCCCCCCCCC(=O)NCCCC[C@H](NC(=O)[C@H](CCCCN)NC(=O)[C@H](CCCCN)NC(=O)[C@@H]1CCCN1C(=O)CNC(=O)[C@H](CC(C)C)NC(=O)[C@H](CC(C)C)NC(=O)[C@H](Cc1ccc(O)cc1)NC(=O)CNC(=O)[C@H](C)NC(=O)[C@H](CO)NC(=O)[C@H](CC(N)=O)NC(=O)[C@H](CC(C)C)NC(=O)[C@@H](NC(=O)[C@H](Cc1c[nH]c2ccccc12)OC(=O)CNC)[C@@H](C)O)C(=O)N[C@@H](CCCCN)C(N)=O`, the logD in series [1] was determined as 1.35.
